Assay results from ChEMBL document CHEMBL3272018, “Synthesis of aziridinylallylaminophosphine oxides and sulfides as potential adjuvant cancer chemotherapeutic agents” (J Med Chem, 1976).
Calls of active or inactive are those of the source. No cut-off for these calls is given here.

Key:
Musca domestica [1] = experiment: Toxicity in male house fly assessed as lowest dose required to cause complete sterility administered in sugar; assay type: organism-based; conditions: in vivo, po
Musca domestica [2] = experiment: Toxicity in male house fly assessed as lowest dose required to cause complete sterility administered in food; assay type: organism-based; conditions: in vivo, po
Rattus norvegicus [3] = experiment: Toxicity in rat allografted with rat Walker 256 cells intramuscularly assessed as change in body weight at 3 mg/kg, qd administered for 5 days; assay type: organism-based; set-up: dose 3 mg/kg, route intramuscular; conditions: in vivo, im, 120 h
Method in brief: (§1)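 Walker 256 carcinoma solid-tumour system in rats (parent line, or the line resistant to cytoxan). Dosing was one injection per day for 5 days. Toxicity was taken as the average net body-weight change of the treated group minus the average net weight change of the untreated tumour-bearing controls, in grams.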

W256 [4] = experiment: Antitumor activity against rat Walker 256 cells intramuscularly allografted in rat assessed as survival rate at 3 mg/kg, qd administered for 5 days; assay type: functional, organism-based; set-up: dose 3 mg/kg
Method in brief: (§2)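 Rats bearing Walker 256 carcinoma as a solid tumor; lines 1-8 use a cytoxan-resistant Walker 256 subline. Dosed once daily for 5 days. Treated (T) and untreated control (C) groups are compared, and the response is given as T/C percentage, reflecting increase in survival time. Host weight change is the average weight change of the test group minus that of the controls, in grams.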

W256 [5] = experiment: Antitumor activity against rat Walker 256 cells intramuscularly allografted in rat assessed as tumor growth inhibition at 3 mg/kg, qd administered for 5 days relative to control; assay type: functional; conditions: W256, im, 120 h, route intramuscular, read-out: TGI
Method in brief: (§3)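 Walker 256 carcinoma grown as a solid tumour in rats, with one injection daily for 5 days. Response is given as T/C %, the treated-group measure over the untreated-control tumour measure; a smaller value means more activity. Host toxicity is the mean net weight change of treated minus control animals, in grams.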

[6] = Toxicity in rat allografted with rat Walker 256 cells intramuscularly; assay type: organism-based
W256 [7] = experiment: Antitumor activity against rat Walker 256 cells intramuscularly allografted in rat assessed as tumor growth inhibition; assay type: functional; conditions: W256, im
Method in brief: (§4)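 Dosed once daily for 5 days. Response is tumor progression in treated (T) versus untreated control (C) animals, expressed as T/C percentage. Host weight change is reported as the average net weight change of the test group minus that of the controls, in grams.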

[8] = Therapeutic index, ratio of LD50 for rat allografted with rat Walker 256 cells to ED10 for antitumor activity against rat Walker 256 cells intramuscularly allografted in rat; assay type: cell-based; conditions: read-out: TI
Method in brief: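 Therapeutic index is LD50/ED10 in the Walker 256 solid tumour system. ED10 is the dose giving a 10% tumour weight reduction, with values extrapolated from dose-response data.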

Rattus norvegicus [9] = experiment: Toxicity in rat allografted with rat Walker 256 cells intramuscularly assessed as change in body weight at 6.25 mg/kg, qd administered for 5 days; assay type: organism-based; set-up: dose 6.25 mg/kg, route intramuscular; conditions: in vivo, im, 120 h; method in brief: as §1
Rattus norvegicus [10] = experiment: Toxicity in rat allografted with rat Walker 256 cells intramuscularly assessed as change in body weight at 3.12 mg/kg, qd administered for 5 days; assay type: organism-based; set-up: dose 3.12 mg/kg, route intramuscular; conditions: in vivo, im, 120 h; method in brief: as §1
Rattus norvegicus [11] = experiment: Toxicity in rat allografted with rat Walker 256 cells intramuscularly assessed as change in body weight at 1.56 mg/kg, qd administered for 5 days; assay type: organism-based; set-up: dose 1.56 mg/kg, route intramuscular; conditions: in vivo, im, 120 h; method in brief: as §1
Rattus norvegicus [12] = experiment: Toxicity in rat allografted with rat Walker 256 cells intramuscularly assessed as change in body weight at 0.78 mg/kg, qd administered for 5 days; assay type: organism-based; set-up: dose 0.78 mg/kg, route intramuscular; conditions: in vivo, im, 120 h; method in brief: as §1
W256 [13] = experiment: Antitumor activity against rat Walker 256 cells intramuscularly allografted in rat assessed as tumor growth inhibition at 6.25 mg/kg, qd administered for 5 days relative to control; assay type: functional; conditions: W256, im, 120 h, route intramuscular, read-out: TGI; method in brief: as §3
W256 [14] = experiment: Antitumor activity against rat Walker 256 cells intramuscularly allografted in rat assessed as tumor growth inhibition at 3.12 mg/kg, qd administered for 5 days relative to control; assay type: functional; conditions: W256, im, 120 h, route intramuscular, read-out: TGI; method in brief: as §3
W256 [15] = experiment: Antitumor activity against rat Walker 256 cells intramuscularly allografted in rat assessed as tumor growth inhibition at 1.56 mg/kg, qd administered for 5 days relative to control; assay type: functional; conditions: W256, im, 120 h, route intramuscular, read-out: TGI; method in brief: as §4
W256 [16] = experiment: Antitumor activity against rat Walker 256 cells intramuscularly allografted in rat assessed as survival rate at 6.25 mg/kg, qd administered for 5 days; assay type: functional, organism-based; set-up: dose 6.25 mg/kg; method in brief: as §2
W256 [17] = experiment: Antitumor activity against rat Walker 256 cells intramuscularly allografted in rat assessed as survival rate at 3.12 mg/kg, qd administered for 5 days; assay type: functional, organism-based; set-up: dose 3.12 mg/kg; method in brief: as §2
W256 [18] = experiment: Antitumor activity against rat Walker 256 cells intramuscularly allografted in rat assessed as survival rate at 1.56 mg/kg, qd administered for 5 days; assay type: functional, organism-based; set-up: dose 1.56 mg/kg; method in brief: as §2
W256 [19] = experiment: Antitumor activity against rat Walker 256 cells intramuscularly allografted in rat assessed as survival rate at 0.78 mg/kg, qd administered for 5 days; assay type: functional, organism-based; set-up: dose 0.78 mg/kg; method in brief: as §2
L1210 [20] = experiment: In vivo antitumor activity against mouse L1210 cells in prognostic scoring system assessed as survival rate at 5 mg/kg, qd administered for 9 days; assay type: functional, organism-based; set-up: dose 5 mg/kg
Method in brief: (§5)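 L1210 leukaemia in mice, run as an ascites tumour system. Injections were once daily for 9 or 15 days, or as a single dose. Response is the increase in survival time, given as T/C %, treated over untreated controls; a larger value means more activity. Weight change is the treated-group mean minus the control-group mean, in grams.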

L1210 [21] = experiment: In vivo antitumor activity against mouse L1210 cells in prognostic scoring system assessed as survival rate at 3 mg/kg, qd administered for 9 days; assay type: functional, organism-based; set-up: dose 3 mg/kg; method in brief: as §5
L1210 [22] = experiment: In vivo antitumor activity against mouse L1210 cells in prognostic scoring system assessed as survival rate at 1.8 mg/kg, qd administered for 9 days; assay type: functional, organism-based; set-up: dose 1.8 mg/kg; method in brief: as §5
L1210 [23] = experiment: In vivo antitumor activity against mouse L1210 cells in prognostic scoring system assessed as survival rate at 1 mg/kg, qd administered for 9 days; assay type: functional, organism-based; set-up: dose 1 mg/kg; method in brief: as §5
W256 [24] = experiment: Antitumor activity against rat Walker 256 cells intramuscularly allografted in rat assessed as tumor growth inhibition at 0.78 mg/kg, qd administered for 5 days relative to control; assay type: functional; conditions: W256, im, 120 h, route intramuscular, read-out: TGI; method in brief: as §4
L1210 [25] = experiment: In vivo antitumor activity against mouse L1210 cells in prognostic scoring system assessed as tumor growth inhibition at 3 mg/kg, qd administered for 9 days relative to control; assay type: functional; conditions: L1210, 216 h, read-out: TGI
Rattus norvegicus [26] = experiment: Toxicity in rat allografted with rat Walker 256 cells intramuscularly assessed as change in body weight at 0.3 mg/kg, qd administered for 5 days; assay type: organism-based; set-up: dose 0.3 mg/kg, route intramuscular; conditions: in vivo, im, 120 h; method in brief: as §1
W256 [27] = experiment: Antitumor activity against rat Walker 256 cells intramuscularly allografted in rat assessed as survival rate at 0.3 mg/kg, qd administered for 5 days; assay type: functional, organism-based; set-up: dose 0.3 mg/kg; method in brief: as §2
W256 [28] = experiment: Antitumor activity against rat Walker 256 cells intramuscularly allografted in rat assessed as tumor growth at 0.3 mg/kg, qd administered for 5 days (reference value: 9.2 g); assay type: functional; conditions: route intramuscular; method in brief: as §4
[29] = Antitumor activity against rat Lewis-Lymphoma 8 cells allografted in Lewis-Wistar rat assessed as tumor regression at 20 mg/kg, ip administered for 2 weeks measured for 9 to 10 months relative to control; assay type: functional; conditions: route intraperitoneal
W256 [30] = experiment: Antitumor activity against rat Walker 256 cells intramuscularly allografted in rat assessed as survival rate at 0.4 mg/kg, qd administered for 5 days; assay type: functional, organism-based; set-up: dose 0.4 mg/kg; method in brief: as §2
L1210 [31] = experiment: In vivo antitumor activity against mouse L1210 cells in prognostic scoring system assessed as survival rate at 2.5 mg/kg, qd administered for 15 days; assay type: functional, organism-based; set-up: dose 2.5 mg/kg; method in brief: as §5
Rattus norvegicus [32] = experiment: Toxicity in rat allografted with rat Walker 256 cells intramuscularly assessed as change in body weight at 0.4 mg/kg, qd administered for 5 days; assay type: organism-based; set-up: dose 0.4 mg/kg, route intramuscular; conditions: in vivo, im, 120 h; method in brief: as §1
W256 [33] = experiment: Antitumor activity against rat Walker 256 cells intramuscularly allografted in rat assessed as tumor growth inhibition at 0.4 mg/kg, qd administered for 5 days relative to control; assay type: functional; conditions: W256, im, 120 h, route intramuscular, read-out: TGI; method in brief: as §4

In the case of `C=CCN(C1=CCCCC1)P(=O)(N1CC1)N1CC1`, the Activity (Musca domestica [1]) is reported as 1% and the Activity (Musca domestica [2]) is reported as 1%.

With `C=CCN(CC=C)P(=S)(N1CC1C)N1CC1C` (stereo not drawn) the Activity (Rattus norvegicus [3]) was -7 g, the Activity (W256 [4]) was “Active” and the inhibition in vivo at 3 mg/kg (W256 [5]) was 14%. It also gave an LD50 [6] of 7 mg/kg, an ED10 (W256 [7]) of 0.7 mg/kg and a selectivity ratio [8] of 10. The Activity (Musca domestica [1]) was 1% and the Activity (Musca domestica [2]) was 1%.

`C=CCN(CC=C)P(=O)(N1CC1C)N1CC1C` (stereo not drawn) gave an Activity (Rattus norvegicus [9]) of -28 g, an Activity (Rattus norvegicus [10]) of -15 g and an Activity (Rattus norvegicus [11]) of -22 g. For the same compound, the Activity (Rattus norvegicus [12]) was -8 g, the inhibition in vivo at 6.25 mg/kg (W256 [13]) was 3% and the inhibition in vivo at 3.12 mg/kg (W256 [14]) was 0%. For the same compound, the inhibition in vivo at 1.56 mg/kg (W256 [15]) was 5%, the Activity (W256 [16]) was “Active” and the Activity (W256 [17]) was “Active”. The Activity (W256 [18]) was “Active”, the Activity (W256 [19]) was “Active” and the Activity (L1210 [20]) was “Active”. For the same compound, the Activity (L1210 [21]) was “Active”, the Activity (L1210 [22]) was “Active” and the Activity (L1210 [23]) was “Active”. For the same compound, the inhibition in vivo at 0.78 mg/kg (W256 [24]) was 24%, the inhibition in vivo at 3 mg/kg (L1210 [25]) was 172% and the LD50 [6] was 22 mg/kg. The ED10 (W256 [7]) was 3.5 mg/kg, the selectivity ratio [8] was 9 and the Activity (Musca domestica [1]) was 0.5%. For the same compound, the Activity (Musca domestica [2]) was 0.25%.

With `C=CCN(CC=C)P(=S)(N1CC1)N1CC1` the Activity (Rattus norvegicus [26]) was 0 g, the Activity (W256 [27]) was “Active” and the Activity (W256 [28]) was 9.5 g. It also gave an LD50 [6] of 2 mg/kg, an Activity (Musca domestica [1]) of 0.05% and an Activity (Musca domestica [2]) of 0.05%.

Work on `C=CCN(CC=C)C(CN1CC1)C(N)=O` (stereo not drawn) yielded an Activity [29] of 100%.

For `C=CCN(CC=C)P(=S)(N1CC1)N1CC1C` (stereo not drawn), the Activity (W256 [30]) was “Active”, the Activity (L1210 [31]) was “Active” and the Activity (Rattus norvegicus [32]) was -4 g. It also gave an inhibition in vivo at 0.4 mg/kg (W256 [33]) of 77%, an LD50 [6] of 4 mg/kg and an ED10 (W256 [7]) of 0.4 mg/kg. The selectivity ratio [8] was 10, the Activity (Musca domestica [1]) was 0.5% and the Activity (Musca domestica [2]) was 0.25%.
